# Compounds with a hit are over-represented: about 3.7% of the library has one in this group of screens.
# MT stabilizer = microtubule stabilization, imaging screen | HeLa tubulin immunostaining HCS, 24 h; share of cells brighter than vehicle mean+2SD | % tubulin-high responders, % at 10 µM | 200,000 tested, 0.83% active;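 active means plate Z-score above 3 for both tubulin-high and condensed-nucleus cell shares, with cell loss under 80%, at 10 µM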;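 further: anti alpha tubulin signal scored within the nucleus-defined area of each cell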
# KCC2 mod = KCC2 (human) Cl- transport modulation; Q9H2X9; B-score of Tl+ flux slope (higher = more flux/activation; lower = inhibition) at 10 µM; 190,000 tested, 2.2% active; KCC2 cells, thallium flux FluoZin-2 fluorescence;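 active means thallium flux slope and its plate-corrected score both differing from the plate sample mean at a set confidence after two filtering rounds, in either direction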;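 further: slope of fluorescence scaled to starting intensity during 10 to 20 s after thallium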
# Target sequence (Q9H2X9 whole entry, looked up): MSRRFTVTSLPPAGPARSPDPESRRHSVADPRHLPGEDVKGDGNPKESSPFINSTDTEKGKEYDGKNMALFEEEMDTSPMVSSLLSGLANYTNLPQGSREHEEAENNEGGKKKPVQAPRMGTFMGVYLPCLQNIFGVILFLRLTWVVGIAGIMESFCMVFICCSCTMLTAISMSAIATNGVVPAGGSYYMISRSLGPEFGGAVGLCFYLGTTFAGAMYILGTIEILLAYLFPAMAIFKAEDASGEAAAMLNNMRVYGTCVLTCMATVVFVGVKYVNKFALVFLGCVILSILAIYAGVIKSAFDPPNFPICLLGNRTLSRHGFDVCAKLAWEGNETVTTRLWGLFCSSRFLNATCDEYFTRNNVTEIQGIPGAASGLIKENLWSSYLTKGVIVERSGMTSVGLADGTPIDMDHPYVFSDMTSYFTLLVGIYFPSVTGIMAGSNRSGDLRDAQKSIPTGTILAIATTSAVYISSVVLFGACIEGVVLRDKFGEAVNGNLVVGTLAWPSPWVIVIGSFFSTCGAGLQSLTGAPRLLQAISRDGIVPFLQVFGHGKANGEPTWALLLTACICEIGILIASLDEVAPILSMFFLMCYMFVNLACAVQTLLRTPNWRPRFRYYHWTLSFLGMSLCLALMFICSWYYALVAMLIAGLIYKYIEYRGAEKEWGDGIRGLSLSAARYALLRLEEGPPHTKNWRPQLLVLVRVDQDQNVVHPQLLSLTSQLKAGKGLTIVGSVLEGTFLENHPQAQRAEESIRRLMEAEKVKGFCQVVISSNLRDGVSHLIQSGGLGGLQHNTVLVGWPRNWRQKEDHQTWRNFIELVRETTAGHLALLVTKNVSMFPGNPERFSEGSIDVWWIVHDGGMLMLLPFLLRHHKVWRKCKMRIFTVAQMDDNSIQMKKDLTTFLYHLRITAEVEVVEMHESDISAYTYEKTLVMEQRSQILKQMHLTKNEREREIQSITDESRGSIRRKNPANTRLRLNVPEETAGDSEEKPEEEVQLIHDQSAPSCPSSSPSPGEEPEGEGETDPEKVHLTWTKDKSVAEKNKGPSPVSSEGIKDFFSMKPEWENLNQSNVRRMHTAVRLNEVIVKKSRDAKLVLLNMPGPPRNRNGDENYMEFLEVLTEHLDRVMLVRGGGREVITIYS
# bCat nuc transl = alters nuclear translocation of beta-catenin in HeLa cells; immunofluorescence imaging; nuclear translocation activity, % at 5 µM; 190,000 tested, 0.3% active; AID 1665;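 active means nuclear translocation activity above 50% at 5 µM, with a well cell count of 50 or more; inconclusive means wells under 50 cells across six images, flagged as toxic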;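 further: per-cell ratio of nuclear to cytoplasmic median beta-catenin stain intensity; plate controls were DMSO negative control for no effect and GSK-3 inhibitor IX positive control for full effect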
#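 System: HeLa cells, endogenous beta-catenin; compound dosing: 5 µM primary single dose, 0.1% DMSO, 0.02–20 µM confirmation series; incubation: 24 h compound exposure at 37°C, 5% CO2; signal: beta-catenin immunofluorescence imaging with DAPI; evaluation: % activation, nuclear-to-cytoplasmic median beta-catenin signal ratio per cell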
# Redox H2O2 prof = compounds producing H2O2 with reducing agent – biochemical, NIH compound library profiling, artefact control for MLSCN library redox annotation, primary screen; DTT-dependent redox cycling H2O2, phenol red/HRP absorbance; 100% = 100 µM peroxide control, 0% = buffer; activation, % at 10 µM; 200,000 tested, 0.03% active;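 active means activation of at least 50% relative to the plate's high and low controls in the primary single-dose screen; inactive means activation below 50%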;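 further: compound incubated with DTT at 0.8 mM final as the reducing agent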
# ROMK mod = modulates human ROMK potassium channel activity; B-score at 10 µM; P48048; 130,000 tested, 2% active; Tet-inducible ROMK, thallium flux fluorescence; actives lie on both sides;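 active means signal ratio slope over the read window, or its plate-corrected B-score, at least 3 SD from the plate mean, either direction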;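 further: B-score of the F/F0 ratio slope over 7 to 12 s after thallium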
# ROMK retest = confirmation of human ROMK potassium channel modulators. shares compounds with ROMK mod. 3,000 tested, 54% active. AID 1917. ROMK thallium flux, fluorescence ratio; hits give low values. normalized thallium flux (F/F0 slope) at 10 µM;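 active means Flux at 10 µM at least 3 SD below or above vehicle control mean in one or both replicates; inconclusive means no clear call, values can overlap the other calls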
# Active calls of the source: *; i = inactive; ? = inconclusive; · = no result shown.
SMILES,MT stabilizer,KCC2 mod,bCat nuc transl,Redox H2O2 prof,ROMK mod,ROMK retest
CCOC(=O)c1cc[nH]c1CC(=O)NC,·,-0.14,1,·,·,·
CSc1nccc(-c2nn(-c3ccc(C)cc3)ccc2=O)n1,57*,·,·,0,4.4*,0.093
CCOC(=O)c1ccc(NC(=O)C(=O)NCc2ccccn2)cc1,3,0.0068,1,-1,0.43,·
COc1ccc(CCn2c(NN=C(C)C)nc3c2c(=O)[nH]c(=O)n3C)cc1,·,0.17,1,·,·,·
Cc1ccc(-c2ccc(SCC(=O)Nc3ccc4c(c3)OCCO4)nn2)cc1,2,-0.071,-1,0,·,·
Fc1ccc(C2=NNC(=NCc3ccccc3)SC2)cc1F,2,1.1,0,-1,-3*,?
O=C1NC(c2ccc3c(c2)OCO3)Nc2ccccc21 (stereo not drawn),22*,·,-1,0,2.2*,0.085
O=c1[nH]c(CN2CCN(c3ccc([N+](=O)[O-])cc3)CC2)nc2ccsc12,1,0.39,0,0,-3.5*,0.059*
COc1ccc(-n2nnnc2SCC(=O)NCc2ccco2)cc1OC,2,0.1,-8,0,·,0.077
CC(C)c1ccc(/C=N/Nc2cc(N3CCOCC3)nc(N3CCOCC3)n2)cc1,3,-1.6,-3,0,-0.24,·
CC1C/C(=C/c2cccs2)C(=O)/C(=C/c2cccs2)C1 (stereo not drawn),3,0.25,-1,1,2.9*,0.071
OC(COCc1cccs1)CN1CCN(c2cccc(Cl)c2)CC1 (stereo not drawn),4,-0.17,·,0,-2.6*,0.054*
COc1cccc(-n2nnnc2S(C)(=O)=O)c1,1,·,·,0,-3.5*,0.063*
N#C/C(=C\c1ccc(N2CCOCC2)o1)C(=O)NCC1CCCO1 (stereo not drawn),4,i,1,-1,-4.2*,0.038*
Cc1ccccc1C(=O)NNC(=S)Nc1cccc(C(F)(F)F)c1,4,-0.012,2,0,·,0.064*
O=C(NCc1ccncc1)c1ccc(Br)cc1,6,0.57,-5,2,·,·
COc1ccc(Nc2nnc(-c3ccc(N4CCOCC4)c([N+](=O)[O-])c3)c3ccccc23)cc1,3,0.11,·,-8,·,·
O=C1Nc2cc3c(cc2C1=O)sc1ccccc13,·,1,1,·,·,·
CC(=O)C(=Cc1cn(-c2ccccc2)nc1-c1ccccc1)C(C)=O,4,1.4,0,0,-0.021,·
CCN(CC)c1ccc(C=C2C(=O)OC3(CCCCC3)OC2=O)cc1,2,0.36,2,-1,-0.24,·
COCc1nnc(NC(=O)CSc2ccc(C)cc2)s1,5,0.71,1,2,·,·
CC1CCCN(c2ccc([N+](=O)[O-])cc2C(=O)c2ccccc2)C1 (stereo not drawn),6,-0.044,60*,0,2.3,0.09
COc1cc2c(C(=O)N3CCN(c4cccc(Cl)c4)CC3)cn(C)c(=O)c2cc1OC,31,-0.28,·,0,-0.84,·
Cc1nc(NC(=O)c2cccnc2)ccc1Br,2,0.13,-1,-3,·,0.079
COc1ccc2c(Cl)c(C(=O)N/N=C/c3ccc4c(c3)OCO4)sc2c1,12,-0.46,-1,-4,0.05,·
SMILES,MT stabilizer,KCC2 mod,bCat nuc transl,Redox H2O2 prof,ROMK mod,ROMK retest
Cc1sc2ncnc(SCC(=O)c3ccc(Cl)s3)c2c1C,3,1.4,-1,0,·,·
COc1ccc(/C=C/C(=O)c2cc(Br)ccc2O)cc1OC,3,-0.65,-6,0,-0.044,·
O=S(=O)(/N=C(\c1ccccc1F)N1CCCCC1)c1ccccc1,2,-0.35,-1,0,0.36,·
O=C(O)c1ccc(Cn2cnc3scc(-c4ccccc4)c3c2=O)cc1,5,-0.4,1,-1,-6*,0.055*
C/C(=N\NC(=O)c1cc2ccccc2cc1O)c1cc2ccccc2o1,·,·,-1,·,·,0.13*
CN(C)S(=O)(=O)c1cccc(NC(=S)N/N=C/c2ccc(O)c(O)c2O)c1,·,-1.7,-1,·,·,·
c1ccc2c3c([nH]c2c1)-c1[nH]ncc1CC3,5,-1.2,-1,2,0.6,·
COc1ccc(C(F)(F)F)cc1N/C=C/c1nnnn1-c1ccc2ccccc2c1,·,0.14,2,·,0.56,·
COCCNC(=O)c1ccccc1NC(=O)c1ccccc1SC,3,0.56,1,0,3.2*,0.084
CC(=O)Nc1ccc(S(=O)(=O)N2CCN(Cc3nc4sc(C)c(C)c4c(=O)[nH]3)CC2)cc1,·,·,-1,·,·,0.074
CC(=O)OCCN(C)c1cc(SC(C)C)c2nonc2c1[N+](=O)[O-],4,-0.041,0,0,-0.13,·
COc1cc(/C=C(/C#N)C(=O)Nc2ccccc2)c(Br)cc1OCc1ccc(C(=O)O)cc1,·,-1.3,1,·,-5*,0.055*
CCCCn1c(=N)n(CCOc2ccc(C)cc2)c2ccccc21,2,0.22,-1,0,-3.5*,0.051*
CC1CCN(CCCCOc2ccc(Br)cc2)CC1,3,-1.6,-2,0,-1.3,?
Oc1ccc(/C=C/c2cnccn2)cc1,·,0.43,-2,·,·,·
COc1ccccc1CN1C[C@@H]2C[C@@H](C3=Cc4cc(Cl)ccc4OC3)N3CCC[C@@]23C1=O,2,-1,0,-1,-3.2*,0.065*
CC1=NOC(=O)/C1=C/c1ccc(N(C)C)cc1,2,-2.4,3,-10,·,?
COc1ccc(C(=O)Nc2ccc(C(=O)NCCc3ccc(OC)c(OC)c3)cc2)cc1,4,0.65,0,1,3.2*,0.073
O=c1nc(-c2ccccc2)c2ccccc2[nH]1,2,-0.46,·,1,·,·
Cc1ccc(-c2nc(CSCC(=O)N3CCCC3)c(C)o2)cc1,5,·,·,-5,0.02,·
O=C1C=C(Nc2ccc(Cl)cc2Cl)CC(c2ccco2)C1 (stereo not drawn),11,-1.6,2,1,2.2,·
COC(=O)c1cn(NC(=O)/C=C/c2cc(OC)ccc2OC)c(=O)c2ccccc12,2,0,-2,0,0.57,·
CCOC(=O)C1(CCCc2ccccc2)CCN(Cc2ccn[nH]2)CC1,4,-2.1,1,-1,-0.51,·
CC1(C)CC(=O)C2=C(C1)OC1OC(=O)CC21C (stereo not drawn),3,-0.49,-2,-2,1.4*,0.091
CC(=O)Nc1cccc(C(=O)/C=C/c2ccc(F)cc2)c1,5,-0.17,-1,0,-3.7*,0.053*
COc1ccc(CCNC(=O)CN2CCC(C(N)=O)CC2)cc1,1,·,-5,3,·,0.087
Cc1cc[n+](-c2[nH]c(=O)sc2/C=N/N=C(\[O-])c2ccccc2)cc1C,6,0.018,1,-1,-6.6*,0.047*

# Screening data as filed in PubChem BioAssay.
